# Screening results: PubChem, Broad Institute
# C2C12 statin: suppression of simvastatin myotoxicity | C2C12 myotubes + simvastatin, ATP luminescence, 48 h; scaled: DMSO 0, geranylgeraniol control 100 | actives 0.78% (n = 330,000) | rescue of ATP level, % at 7.49 µM;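 active = mean ATP rescue above about 67%, or every replicate alone reaching that limit, limit read from the data, passing the limit was not always enough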;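 note: myotubes were challenged with 10 µM simvastatin during compound exposure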
# FN deposition inh: fibronectin deposition inhibition; AH1F fibroblasts, Alexa488-fibronectin deposition fluorescence, overnight; inhibition, % at 12.6 µM; actives 0.086% (n = 350,000); AID 743247;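 active = mean inhibition across replicates of 30% or more, regardless of how many single replicates reach that level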;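 note: positive control wells lacked labelled fibronectin entirely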
#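 material = AH1F fibroblast monolayer depositing Alexa488-labelled fibronectin into matrix | amount = 10000 AH1F cells/well | buffer or medium = DMEM plus 2% serum, read in PBS | incubation = 1 h cell adhesion before compound, then overnight fibronectin incubation | detection = fluorescence at 485 nm excitation, 525 nm emission | evaluation = percent inhibition as loss of matrix-bound fibronectin fluorescence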
# E-selectin induc: induces E-selectin expression in human endothelial cells; HUVEC E-selectin immunofluorescence imaging; normalized: neutral wells 0, TNF-alpha wells 100; activation, % at 7.58 µM; P16581; actives 0.37% (n = 260,000);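 active = mean E-selectin-positive cell signal at least 10% of the positive control, reached in at least 60% of replicates, without over 20% cell loss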
# Target sequence (P16581 whole entry, looked up): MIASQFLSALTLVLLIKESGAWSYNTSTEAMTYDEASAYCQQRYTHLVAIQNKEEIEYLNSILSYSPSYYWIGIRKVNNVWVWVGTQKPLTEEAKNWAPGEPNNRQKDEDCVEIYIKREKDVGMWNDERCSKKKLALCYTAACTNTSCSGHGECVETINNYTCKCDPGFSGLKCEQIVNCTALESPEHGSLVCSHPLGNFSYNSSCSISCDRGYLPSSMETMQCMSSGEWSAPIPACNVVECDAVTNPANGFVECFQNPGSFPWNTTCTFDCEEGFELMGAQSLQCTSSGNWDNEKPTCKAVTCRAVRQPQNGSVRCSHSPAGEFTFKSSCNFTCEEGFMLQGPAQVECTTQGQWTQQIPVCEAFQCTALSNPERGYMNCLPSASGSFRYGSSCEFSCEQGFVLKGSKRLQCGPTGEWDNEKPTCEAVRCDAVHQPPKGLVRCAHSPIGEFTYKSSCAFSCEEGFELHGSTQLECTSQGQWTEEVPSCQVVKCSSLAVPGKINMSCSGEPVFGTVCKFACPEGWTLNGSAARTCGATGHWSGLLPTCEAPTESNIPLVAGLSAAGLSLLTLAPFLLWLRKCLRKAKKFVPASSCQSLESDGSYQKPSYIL
#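 Read-out basis: % PE-positive cells; Test system: HUVEC primary endothelial cells; Technique: immunofluorescence imaging; Dosing: single-point compound dose.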
# SIRT5 inh: inhibitors of human sirtuin-5 desuccinylase; AID 652115; Purified SirT5, succinyl-peptide AMC, trypsin-coupled fluorescence; actives 1.1% (n = 330,000); Q9NXA8; inhibition, % at 15 µM; in the data active = inhibition above about 15%
# rRNA inh HTS: selective bacterial rRNA inhibition in E. coli. E. coli WT GFP vs humanized-ribosome RFP mutants, fluorescence, 24 h; hits give low values; DMSO median 0, no signal -100. GFP signal change (wild-type ribosome), % (concentration not given with the values). actives 1.6% (n = 350,000);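 active = significant combined selectivity score with lowered wild-type GFP, culture density cut under 30%, mutant RFP and density less affected; inactive = any of these conditions unmet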
# FGF22 binding: binders of recombinant human FGF22 by thermal shift. Q9HCT0. SYPRO orange fluorescence; percent of sucrose octasulfate shift, DMSO zero. activity (Tm shift, normalised), % at 9.99 µM. actives 1.5% (n = 340,000). AID 651658;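 active = mean Tm shift, scaled 0 neutral to 100 positive control, at about 1.3% or above, every replicate too, limit read from the data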
# * hit, by the source's call; / = no result given. Hits are enriched below; roughly 4% of the tested compounds scored in any of these assays.
SMILES,C2C12 statin,FN deposition inh,E-selectin induc,SIRT5 inh,rRNA inh HTS,FGF22 binding
C[C@@H]1CN([C@@H](C)CO)C(=O)Cc2cc(NC(=O)C3CC3)ccc2O[C@H]1CN(C)S(=O)(=O)c1cn(C)cn1,-17,-15,0,-5,3,0
Cc1cc(C(=O)Nc2cccc3c2O[C@H](CN(C)S(=O)(=O)c2cccs2)[C@@H](C)CN([C@@H](C)CO)C3=O)n(C)n1,38,-7,0,1,-4,0
Cc1ccc(NC(=O)CCNC(=O)c2ccccc2Cl)cc1S(=O)(=O)N(C)C,8,-6,0,/,/,/
CN1CCC(=NNC(=O)C(=O)Nc2ccccc2F)CC1,6,1,/,-2,17,43*
O=C(NC1CCCCCC1)c1cccc(S(=O)(=O)N2CCOCC2)c1,3,-4,0,-5,1,0
CCOC(=O)C1=NN(C(=O)COc2ccccc2)C(O)(c2ccc(Cl)cc2)C1 (centres undefined),/,5,/,-4,-12,0
COc1ccc(NC(=O)Nc2cccc3c2O[C@H](CN(C)S(=O)(=O)c2ccc(F)cc2)[C@@H](C)CN([C@@H](C)CO)C3=O)cc1,-13,/,1,/,-2,-1
C[C@@H]1CN([C@@H](C)CO)C(=O)c2cc(NC(=O)Nc3ccc(C(F)(F)F)cc3)ccc2O[C@@H]1CN(C)Cc1ccc(Oc2ccccc2)cc1,-29,/,100*,6,3,0
CCCCC(=O)Nc1ccc(NC(=O)c2ccccc2OC)cn1,-10,6,/,/,/,/
O=C(NC(=S)NC1CCCC1)c1ccccc1,2,2,/,-1,-26*,0
CCCn1cc(S(=O)(=O)c2ccc(C)cc2)c(=O)c2cc(OC)c(OC)cc21,3,-23,/,20*,-6,0
CN1CCN(c2ccc(-c3cccc(NC(=O)COc4ccc(Cl)cc4)c3)nn2)CC1,6,8,-2,-2,-30*,0
C[C@@H]1CN([C@@H](C)CO)C(=O)c2c(c3ccccc3n2C)-c2ccccc2CO[C@@H]1CN(C)C(=O)[C@H](C)c1ccccc1,/,-12,-1,20*,1,0
O=C(NCC[C@@H]1CC[C@@H](NC(=O)c2cccnc2)[C@H](CO)O1)Nc1ccc(C(F)(F)F)cc1,-22,-4,0,0,-2,0
CCOC(=O)[C@]12CCC=C1N(Cc1ccc3c(c1)OCO3)C(=O)[C@H](CC(=O)NCc1cccs1)C2,/,9,0,/,-25,43*
C[C@H]1CN([C@@H](C)CO)C(=O)c2cccc(NC(=O)c3nc4ccccc4s3)c2O[C@H]1CN(C)Cc1ccc(C(F)(F)F)cc1,-31,14,-2,27*,-3,0
CCOc1ccccc1OCC(=O)NNC(=O)Cn1cnc2c1c(=O)n(C)c(=O)n2C,3,5,/,-4,11,44*
C[C@@H]1CC(=O)NCC/C=C\C[C@@H](c2ccc3c(c2)OCO3)NC1=O,/,-1,/,/,0,/
CNC[C@H]1Oc2c(NC(=O)NC(C)C)cccc2C(=O)N([C@@H](C)CO)C[C@H]1C,15,/,-1,-1,5,0
N/C(=N\OC(=O)CCCOc1ccccc1)c1ccc([N+](=O)[O-])cc1,/,-15,/,0,16,43*
O=C(COc1nsnc1N1CCOCC1)N/N=C/c1ccccc1O,/,0,/,/,-22*,0
Cc1cc(Sc2nnc(N)s2)c2ccccc2n1,-11,2,0,-4,7,0
Cc1cc(C(=O)OC2CCOC2=O)c2ccccc2n1 (centres undefined),1,/,/,/,/,/
Cc1sc(NC(=O)CS(=O)(=O)c2ccccc2)c(C(N)=O)c1C,-9,-3,0,2,5,8.3*
C=C(C)Cn1c(N2CCN(c3ccc(OC)cc3)CC2)nc2c1c(=O)n(C)c(=O)n2C,/,3,0,29*,-9,41
C[C@H]1CN([C@@H](C)CO)C(=O)c2cc(NC(=O)Nc3ccc(C(F)(F)F)cc3)ccc2O[C@@H]1CN(C)Cc1ccccc1,-10,/,1,0,1,27*
